Measurements published in ChEMBL document CHEMBL5104125, “Copper chelating cyclic peptidomimetic inhibits Aβ fibrillogenesis” (RSC Med Chem, 2022).
Calls of active or inactive are those of the source. The rule behind the calls is not given here. Where a SMILES comes first, the peptide text is derived from it. [ ]: non-standard residue; d: D form. The star is where a group is joined. X1 = CCN(CC)c1ccc2c(-c3ccc(C(=O)*)cc3)c3ccc(N(CC)CC)cc3[o+]c2c1; Sar = CNCC(=O)O

Experiments:
[1] = target: Amyloid-beta precursor protein (Homo sapiens) (UniProt P05067); test: Inhibition of amyloid beta (1 to 40) (unknown origin) aggregation at 0.5 M incubated for 6 days by thioflavin S based fluorescence analysis relative to control; settings: time 6.0 day
Chain of Amyloid-beta precursor protein (Homo sapiens) (P05067 whole entry): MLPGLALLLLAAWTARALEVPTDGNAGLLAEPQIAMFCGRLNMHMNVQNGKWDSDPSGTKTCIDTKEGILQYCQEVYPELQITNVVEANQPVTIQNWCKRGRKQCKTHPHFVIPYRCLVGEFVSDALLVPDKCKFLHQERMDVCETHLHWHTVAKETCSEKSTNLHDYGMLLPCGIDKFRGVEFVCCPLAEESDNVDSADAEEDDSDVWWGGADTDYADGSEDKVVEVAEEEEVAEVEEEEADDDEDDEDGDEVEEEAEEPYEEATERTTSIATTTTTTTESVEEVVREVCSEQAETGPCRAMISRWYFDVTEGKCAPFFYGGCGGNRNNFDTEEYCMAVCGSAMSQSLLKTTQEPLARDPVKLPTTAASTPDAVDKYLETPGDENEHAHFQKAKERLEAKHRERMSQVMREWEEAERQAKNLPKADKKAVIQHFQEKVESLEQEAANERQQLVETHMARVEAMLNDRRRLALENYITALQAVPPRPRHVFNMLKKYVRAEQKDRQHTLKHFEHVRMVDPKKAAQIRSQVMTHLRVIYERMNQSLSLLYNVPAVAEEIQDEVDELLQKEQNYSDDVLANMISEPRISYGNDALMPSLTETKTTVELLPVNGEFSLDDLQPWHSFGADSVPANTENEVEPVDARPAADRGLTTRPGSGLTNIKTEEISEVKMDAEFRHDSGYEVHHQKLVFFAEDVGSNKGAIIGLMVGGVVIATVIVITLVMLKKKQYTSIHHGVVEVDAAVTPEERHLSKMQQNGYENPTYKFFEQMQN

[2] = target: Amyloid-beta precursor protein (Homo sapiens) (UniProt P05067); test: Inhibition of amyloid beta (1 to 40) (unknown origin) aggregation at 1 M incubated for 6 days by thioflavin S based fluorescence analysis relative to control; settings: time 6.0 day
[3] = target: Amyloid-beta precursor protein (Homo sapiens) (UniProt P05067); test: Inhibition of amyloid beta (1 to 40) (unknown origin) aggregation at 2 M incubated for 6 days by thioflavin S based fluorescence analysis relative to control; settings: time 6.0 day
Outline: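 Aβ1-40 (40 μM) co-incubated with 0.5-, 1- or 2-fold molar excess of peptide in PBS pH 7.4 at 37 °C for six days; ThT fluorescence monitored over time. Experiment done thrice, with two sets per solution and three readings per set.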

[4] = target: Amyloid-beta precursor protein (Homo sapiens) (UniProt P05067); test: Inhibition of amyloid beta (1 to 40) (unknown origin) aggregation assessed as reduction in fibrillar assembly at 2 M incubated for 6 days by TEM analysis; settings: time 6.0 day
Outline: (§1)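 Aβ1-40 (40 μM) co-incubated with 2-fold molar excess of peptide in PBS pH 7.4 at 37 °C for six days. TEM images (200 nm scale) and Congo red-stained birefringence images (20 μm scale) captured.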

[5] = target: Amyloid-beta precursor protein (Homo sapiens) (UniProt P05067); test: Inhibition of amyloid beta (1 to 40) (unknown origin) aggregation assessed as bright green-gold birefringence at 2 M incubated for 6 days by Congo-red staining based image analysis; settings: time 6.0 day; outline: as §1
[6] = target: Amyloid-beta precursor protein (Homo sapiens) (UniProt P05067); test: Inhibition of amyloid beta (1 to 40) (unknown origin) aggregation assessed as reduction in beta sheet conformation at 2 M incubated for 6 days by circular dichroism analysis; settings: time 6.0 day
[7] = target: Amyloid-beta precursor protein (Homo sapiens) (UniProt P05067); test: Inhibition of amyloid beta (1 to 40) (unknown origin) aggregation assessed as reduction in beta sheet conformation at 2 M incubated for 6 days by FTIR analysis; settings: time 6.0 day
[8] = target: Amyloid-beta precursor protein (Homo sapiens) (UniProt P05067); test: Inhibition of Cu2+ induced amyloid beta (1 to 40) (unknown origin) aggregation assessed as reduction in fibrils at 80 uM incubated for 36 hrs in presence of CuSO4 by thioflavin S based fluorescence analysis; settings: in the assay text read “thioflavin T” for “thioflavin S”
Outline: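 Aβ1-40 (40 μM) with CuSO4 (40 μM) and test peptide (80 μM) in PBS pH 7.4, 37 °C, 36 h. ThT fluorescence read at ex 440 nm / em 485 nm, with ThT-plus-PBS reference subtracted. Mean of three independent experiments ± SD.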

[9] = Metal chelating activity assessed as compound-Cu2+ complex formation by measuring red shift at 1:1 ratio in presence of CuSO4 by UV-Vis spectra analysis (Rvb= 265 nm)
[10] = Metal chelating activity assessed as compound-Zn2+ complex formation by measuring red shift at 1:1 ratio in presence of ZnCl2 by UV-Vis spectra analysis (Rvb= 265 nm)
[11] = Metal chelating activity assessed as compound-Cu2+ complex formation by measuring red shift at 2:1 ratio in presence of CuSO4 by UV-Vis spectra analysis (Rvb= 264 nm)
[12] = Metal chelating activity assessed as compound-Zn2+ complex formation by measuring red shift at 2:1 ratio in presence of ZnCl2 by UV-Vis spectra analysis (Rvb= 264 nm)
[13] = Metal chelating activity assessed as compound-Cu2+ complex formation by measuring exothermic event at 50 uM in presence of CuSO4 by isothermal titration calorimetry assay
Outline: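 ITC at 27 °C in 20 mM Tris-HCl pH 7.4. Metal solution (1.5 mM) in the syringe was titrated into peptide (50 μM) in the cell over 30 injections. Heats of dilution of metal into buffer were subtracted. ΔH, ΔS, K and n were fitted with a sequential two-site binding model.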

[14] = Metal chelating activity assessed as compound-Cu2+ complex formation by measuring deviation in g values at 1 to 2 M in presence of CuSO4 by electron spin resonance analysis; settings: dose 1-2 M
Outline: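 ESR spectra recorded at room temperature on Cu2+ solution (5 mM) alone and with 1- or 2-fold molar ratio of peptide; g values read.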

[15] = target: Amyloid-beta precursor protein (Homo sapiens) (UniProt P05067); test: Inhibition of Cu2+ induced amyloid beta (1 to 40) (unknown origin) aggregation assessed as disapperance of fibrillar assembly at 80 uM incubated for 36 hrs by TEM analysis
Outline: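 Aβ1-40 (40 μM) incubated with CuSO4 (40 μM) and test peptide (80 μM) in PBS pH 7.4 at 37 °C for 36 h, then imaged by TEM. Representative image from several repeats.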

Homo sapiens [16] = organism: Homo sapiens; test: Metal chelating activity assessed as extraction of Cu2+ from amyloid beta (1 to 40) (unknown origin)-Cu2+ complex by measuring fluorescence of Tyr10 at 80 uM incubated for 36 hrs by tyrosine intrinsic fluorescence assay
Outline: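 Aβ1-40 (40 μM) in PBS (50 mM, pH 7.4), with Cu2+ added at 40 μM, then peptide at 80 μM (1:1:2). Tyr10 intrinsic fluorescence emission read at 308 nm and expressed as normalized fluorescence intensity.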

[17] = target: Amyloid-beta precursor protein (Homo sapiens) (UniProt P05067); test: Inhibition of amyloid beta (1 to 40) (unknown origin) aggregation assessed as increase in size of off-target aggregated species at 80 uM incubated upto 24 hr by DLS analysis
Outline: (§2)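 Aβ1-40 (40 μM) alone or with 2 equivalents of peptide, incubated at pH 7.4, 37 °C. DLS size distribution and TEM morphology (500 nm scale) recorded at 1, 6, 12 and 24 h.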

[18] = target: Amyloid-beta precursor protein (Homo sapiens) (UniProt P05067); test: Inhibition of amyloid beta (1 to 40) (unknown origin) aggregation assessed as off-pathway aggregated species at 80 uM incubated upto 24 hr by TEM analysis; settings: TDE = time-dependent effect; outline: as §2
Lipid bilayer = test: Inhibition of membrane destabilization in carboxyfluorescein dye entrapped large unilamellar vesicle assessed as decrease in amyloid beta (1-40) induced carboxyfluorescein leakage upto 48 hrs by TEM analysis; settings: in the assay text read “by fluorescence analysis” for “by TEM analysis”
Outline: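 Carboxyfluorescein-loaded LUVs in PBS (50 mM) exposed to pre-incubated Aβ1-40 alone or Aβ1-40 with peptide (1:2). Final lipid 50 μM, Aβ1-40 2.5 μM (peptide:lipid 1:20), 37 °C. Dye leakage measured by fluorescence at intervals from 1 to 48 h; untreated LUV as control.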

[19] = Cytotoxicity against mouse Neuro2a cells assessed as reduction in cell viability by MTT assay; format: toxicity, cell-based, N2a
Outline: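 Neuro2a mouse neuronal cells treated with fluorescently labelled peptides; viability read by MTT after 24 h. IC50 calculated from linear regression of viability versus concentration.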

[20] = Drug uptake in mouse Neuro2a cells assessed as drug internalization in cytoplasm at 100 uM by confocal microscopy; format: ADME; settings: n2a
Outline: (§3)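 Neuro2a cells treated with fluorescein- or Rhodamine B-labelled peptide at 100 μM, alone or together. Green and red fluorescence imaged in bright and dark field at 20×. Co-localization checked by confocal imaging at 63×, with green and red channels captured separately and then merged.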

[21] = Drug uptake in mouse Neuro2a cells assessed as drug co-localization in cell at 100 uM in presence of PA19fCP-FI by confocal microscopy; format: ADME, cell-based; settings: n2a; outline: as §3
Homo sapiens [22] = organism: Homo sapiens; test: Binding affinity to Rhodamine B labelled amyloid beta (9-21 residues) (unknown origin) assessed as increase in fluorescence intensity of Rhodamine B at 20 uM incubated for 24 hrs by FRET analysis (Rvb= 601 nm)
Outline: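 FRET between fluorescein-labelled cyclic peptide (donor) and Rhodamine B-labelled Aβ9-21 model peptide (acceptor), mixed 1:1, ~20 μM each in PBS (50 mM, pH 7.4), incubated 24 h at 37 °C. Donor and mixture excited at 492 nm, acceptor alone at 567 nm; emission spectra recorded. Representative of several independent repeats.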

[23] = Drug uptake in mouse Neuro2a cells assessed as drug internalization in cell membrane at 100 uM by confocal microscopy; format: ADME; settings: n2a; outline: as §3
[24] = Drug uptake in mouse Neuro2a cells assessed as drug co-localization in cell at 100 uM in presence of MA.beta-RhB by confocal microscopy; format: ADME, cell-based; settings: n2a; outline: as §3

Compound | inhibition [1] [%] | inhibition [2] [%] | inhibition [3] [%] | inhibition [4] | inhibition [5] | inhibition [6] [%] | inhibition [7] [%] | IC50 [19] [µM] | also measured
CC(C)C[C@@H]1NC(=O)[C@H](CCCCNC(=O)c2ccccn2)NC(=O)[C@H](CCC(N)=O)NC(=O)[C@H](C)NC(=O)[C@H](Cc2ccccc2)NC(=O)[C@@H](Cc2ccccc2)NC(=O)[C@H](C(C)C)NC1=O | 32.4 | 52.6 | 85.6 | Active | Active | 85 | 85 | – | inhibition [8]: Active; OD [9]: 271 nm; OD [10]: 268 nm; OD [11]: 270 nm; OD [12]: 267 nm; Activity [13]: Active; Activity [14]: Active; inhibition [15]: Active; Activity (Homo sapiens [16]): 84.3%; inhibition [17]: Active; inhibition [18]: Tde; inhibition (Lipid bilayer): Active
CC(=O)N[C@@H](CCCCN)C(=O)N[C@@H](CC(C)C)C(=O)N[C@H](C(=O)N[C@H](Cc1ccccc1)C(=O)N[C@@H](Cc1ccccc1)C(=O)N[C@@H](C)C(=O)N[C@@H](CCC(N)=O)C(=O)O)C(C)C | 7.9 | 15.1 | 27.2 | – | – | – | – | – | –
CCN(CC)c1ccc2c(-c3ccc(C(=O)N(C)CC(=O)NCC(=O)N[C@@H](Cc4ccc(O)cc4)C(=O)N[C@@H](CCC(=O)O)C(=O)N[C@H](C(=O)N[C@@H](Cc4c[nH]cn4)C(=O)N[C@@H](Cc4c[nH]cn4)C(=O)N[C@@H](CCC(N)=O)C(=O)N[C@@H](CCCCN)C(=O)N[C@@H](CC(C)C)C(=O)N[C@H](C(=O)N[C@@H](Cc4ccccc4)C(=O)N[C@@H](Cc4ccccc4)C(=O)N[C@@H](C)C(=O)NCC(N)=O)C(C)C)C(C)C)cc3)c3ccc(N(CC)CC)cc3[o+]c2c1 (X1-[Sar]GYEVHHQKLVFFAG-NH2) | – | – | – | – | – | – | – | 150 | Drug uptake [20]: Active; Drug uptake [21]: Active
CC(C)C[C@@H]1NC(=O)[C@H](CCCCNC(=O)c2ccccn2)NC(=O)[C@H](CCCCNC(=S)Nc2ccc(-c3c4ccc(=O)cc-4oc4cc(O)ccc34)c(C(=O)O)c2)NC(=O)[C@H](CCC(N)=O)NC(=O)[C@H](C)NC(=O)[C@H](Cc2ccccc2)NC(=O)[C@@H](Cc2ccccc2)NC(=O)[C@H](C(C)C)NC1=O | – | – | – | – | – | – | – | 200 | OD (Homo sapiens [22]): 604 nm; Drug uptake [23]: Active; Drug uptake [24]: Active
CC(C)C[C@@H]1NC(=O)[C@H](CCCCN)NC(=O)[C@H](CCC(N)=O)NC(=O)[C@H](C)NC(=O)[C@H](Cc2ccccc2)NC(=O)[C@@H](Cc2ccccc2)NC(=O)[C@H](C(C)C)NC1=O | 25.2 | 47.9 | 73.7 | Active | Active | 74 | 74 | – | –
